In ChEMBL document CHEMBL3860038, “Discovery of (R,E)-N-(7-Chloro-1-(1-[4-(dimethylamino)but-2-enoyl]azepan-3-yl)-1H-benzo[d]imidazol-2-yl)-2-methylisonicotinamide (EGF816), a Novel, Potent, and WT Sparing Covalent Inhibitor of Oncogenic (L858R, ex19del) and Resistant (T790M) EGFR Mutants for the Treatment of EGFR Mutant …” (J Med Chem, 2016):

How the values were obtained:
[1] = Volume of distribution at steady state in balb/c mouse at 5 mg/kg, iv by liquid chromatography-tandem mass spectrometry; type: ADME, organism-based; details: in vivo, read-out: Vdss
Outline: (§1)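 Male animals (balb/c mice or Wistar rats) were used. Compound levels in plasma were measured by LC-MS/MS.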

[2] = Inhibition of EGFR E746 to A750 deletion mutant phosphorylation in human patient derived HCC827 cells incubated for 3 hrs by ELISA method; type: cell-based; details: HCC827, 3 h
Outline: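 HCC827 cells plated at 7500/well in 5% FBS/RPMI and left overnight at 37 °C. Then 3 h with a 12-point compound dilution series, no EGF stimulation. Lysed in Triton/protease/phosphatase-inhibitor buffer. Phospho-EGFR (Y1173) read by sandwich ELISA: anti-EGFR capture, anti-phospho-EGFR, anti-rabbit-HRP, chemiluminescence. IC50 from at least duplicates.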

[3] = Aqueous solubility of the compound at pH 6.8; type: physicochemical
Cytochrome P450 3A4 = Cytochrome P450 3A4 (Homo sapiens, UniProt P08684); assay: Inhibition of CYP3A4 (unknown origin); type: ADME
Cytochrome P450 2D6 = Cytochrome P450 2D6 (Homo sapiens, UniProt P10635); assay: Inhibition of CYP2D6 (unknown origin); type: ADME
Cytochrome P450 2C9 = Cytochrome P450 2C9 (Homo sapiens, UniProt P11712); assay: Inhibition of CYP2C9 (unknown origin); type: ADME
[4] = Intrinsic clearance in human liver microsomes; type: ADME; details: read-out: CLH
[5] = Intrinsic clearance in mouse liver microsomes; type: ADME; details: read-out: CLH
[6] = Clearance in balb/c mouse at 5 mg/kg, iv by liquid chromatography-tandem mass spectrometry; type: ADME, organism-based; details: in vivo
Outline: (§2)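 Rodent PK in male balb/c mice and male Wistar rats; plasma drug levels by LC-MS/MS. Mouse oral dosing at 20 mg/kg, with compounds given as a 0.5% methylcellulose/0.5% Tween 80 suspension or as solutions (PEG300/D5W, or ethanol/PEG300 with Solutol or D5W), depending on compound.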

[7] = AUC in balb/c mouse at 20 mg/kg, po by liquid chromatography-tandem mass spectrometry; type: ADME, organism-based; details: in vivo; outline: as §2
[8] = Oral bioavailability in balb/c mouse at 20 mg/kg by liquid chromatography-tandem mass spectrometry; type: ADME, organism-based; details: in vivo; outline: as §2
[9] = Antitumor activity against human NCI-H1975 cells xenografted in Foxn1 nude mouse assessed as reduction in tumor volume at 50 mg/kg, po qd for 5 days relative to untreated control; type: functional
Outline: (§3)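 Female Foxn1 nude mice, H1975 cells inoculated subcutaneously. Randomized into groups once tumors reached 150−200 mm³, then dosed by oral gavage once daily for 5 days in 0.5% MC/0.5% Tween80 suspension (10 μL/g). Tumor volumes by caliper, (length × width × width)/2. %T/C = 100 × ΔT/ΔC, or % regression = 100 × ΔT/T_initial when ΔT < 0. Body weight recorded daily.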

[10] = Time duration during which free plasma concentration stays above in-vitro IC50 level in human NCI-H1975 cells xenografted Foxn1 nude mouse at 50 mg/kg, po qd for 5 days; type: ADME, organism-based; details: in vivo, 120 h
Outline: (§4)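 H1975 xenografts in Foxn1 nude mice, oral dosing once daily for 5 days. Plasma sampled after the last dose on day 5, at 30 min, 3 h, 7 h and 24 h. Free drug exposure was compared with in vitro cellular IC50 across the dosing interval.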

[11] = Time duration during which free plasma concentration stays above in-vitro IC50 level in human NCI-H1975 cells xenografted Foxn1 nude mouse at 25 mg/kg, po qd for 5 days; type: ADME, organism-based; details: in vivo, 120 h; outline: as §4
[12] = Antitumor activity against human NCI-H1975 cells xenografted in Foxn1 nude mouse assessed as reduction in tumor volume at 25 mg/kg, po qd for 5 days relative to untreated control; type: functional; outline: as §3
Mus musculus [13] = assay: Toxicity in human NCI-H1975 cells xenografted Foxn1 nude mouse assessed as change in body weight at 25 mg/kg, po qd for 5 days (reference value: […]); type: organism-based; details: in vivo, 120 h
Mus musculus [14] = assay: Toxicity in human NCI-H1975 cells xenografted Foxn1 nude mouse assessed as change in body weight at 50 mg/kg, po qd for 5 days (reference value: […]); type: organism-based; details: in vivo, 120 h
[15] = Mean residence time in balb/c mouse at 5 mg/kg, iv by liquid chromatography-tandem mass spectrometry; type: ADME, organism-based; details: in vivo
[16] = AUC in balb/c mouse at 5 mg/kg, iv by liquid chromatography-tandem mass spectrometry; type: ADME, organism-based; details: in vivo
[17] = Cmax in balb/c mouse at 20 mg/kg, po by liquid chromatography-tandem mass spectrometry; type: ADME, organism-based; parameters: dose 20 mg/kg, route oral; details: in vivo; outline: as §2
[18] = Tmax in balb/c mouse at 20 mg/kg, po by liquid chromatography-tandem mass spectrometry; type: ADME, organism-based; details: in vivo; outline: as §2
[19] = Clearance in Wistar rat at 3 mg/kg, iv by liquid chromatography-tandem mass spectrometry; type: ADME, organism-based; details: in vivo; outline: as §2
[20] = Volume of distribution at steady state in Wistar rat at 3 mg/kg, iv by liquid chromatography-tandem mass spectrometry; type: ADME, organism-based; details: in vivo, read-out: Vdss; outline: as §1
[21] = Mean residence time in Wistar rat at 3 mg/kg, iv by liquid chromatography-tandem mass spectrometry; type: ADME, organism-based; details: in vivo
[22] = AUC in Wistar rat at 3 mg/kg, iv by liquid chromatography-tandem mass spectrometry; type: ADME, organism-based; details: in vivo
[23] = AUC in Wistar rat at 10 mg/kg, po by liquid chromatography-tandem mass spectrometry; type: ADME, organism-based; details: in vivo; outline: as §2
[24] = Cmax in Wistar rat at 10 mg/kg, po by liquid chromatography-tandem mass spectrometry; type: ADME, organism-based; parameters: dose 10 mg/kg, route oral; details: in vivo; outline: as §2
[25] = Tmax in Wistar rat at 10 mg/kg, po by liquid chromatography-tandem mass spectrometry; type: ADME, organism-based; details: in vivo; outline: as §2
[26] = Oral bioavailability in Wistar rat at 10 mg/kg by liquid chromatography-tandem mass spectrometry; type: ADME, organism-based; details: in vivo; outline: as §2
[27] = Clearance in Wistar rat at 3 mg/kg, iv by liquid chromatography-tandem mass spectrometry relative to liver blood flow; type: ADME, organism-based; details: in vivo
[28] = Clearance in balb/c mouse at 5 mg/kg, iv by liquid chromatography-tandem mass spectrometry relative to liver blood flow; type: ADME, organism-based; details: in vivo
Homo sapiens [29] = species on record: Homo sapiens; assay: Antitumor activity in NSCLC patient assessed as response rate; type: functional
Homo sapiens [30] = species on record: Homo sapiens; assay: Antitumor activity in NSCLC patient assessed as disease control rate; type: functional
[31] = molecular target: T1, Epidermal growth factor receptor (Homo sapiens, UniProt P00533, L858R/T790M); assay: Inhibition of EGFR L858R/T790M mutant phosphorylation in human patient derived H1975 cells incubated for 3 hrs by ELISA method; type: cell-based
[32] = molecular target: T2, Epidermal growth factor receptor (Homo sapiens, UniProt P00533, L858R); assay: Inhibition of EGFR L858R mutant phosphorylation in human patient derived H3255 cells incubated for 3 hrs by ELISA method; type: cell-based
[33] = molecular target: T3, Epidermal growth factor receptor (Homo sapiens, UniProt P00533); assay: Inhibition of wild type EGFR phosphorylation in human HaCaT cells incubated for 3 hrs by ELISA method; type: cell-based
[34] = Glutathione reactivity assessed as GSH adduct formation incubated for 1 hr using 10 mM glutathione
Outline: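 Compound incubated 1 h with 10 mM glutathione; GSH adduct formation measured.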

[35] = Time duration during which free plasma concentration stays above in-vitro IC50 level in human NCI-H1975 cells xenografted Foxn1 nude mouse at 20 mg/kg, po qd for 5 days; type: ADME, organism-based; details: in vivo, 120 h; outline: as §4
[36] = Antitumor activity against human NCI-H1975 cells xenografted in Foxn1 nude mouse assessed as reduction in tumor volume at 20 mg/kg, po qd for 5 days relative to untreated control; type: functional; outline: as §3
Mus musculus [37] = assay: Toxicity in human NCI-H1975 cells xenografted Foxn1 nude mouse assessed as change in body weight at 20 mg/kg, po qd for 5 days (reference value: […]); type: organism-based; details: in vivo, 120 h
[38] = molecular target: T1, Epidermal growth factor receptor; assay: Inhibition of N-terminal 6x-HIS-tagged human recombinant EGFR (696 to 1022 residues) L858R/T790M mutant expressed in Sf9 cells pre-incubated for 0 mins followed by 1 mM ATP addition by HTRF assay
Outline: (§5)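 HTRF kinase assay on the EGFR L858R-T790M kinase domain at 1 mM ATP. Compound with either no preincubation or a 90 min enzyme/compound preincubation.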

[39] = molecular target: T1, Epidermal growth factor receptor; assay: Inhibition of N-terminal 6x-HIS-tagged human recombinant EGFR (696 to 1022 residues) L858R/T790M mutant expressed in Sf9 cells pre-incubated for 90 mins followed by 1 mM ATP addition by HTRF assay; outline: as §5
[40] = molecular target: T1, Epidermal growth factor receptor; assay: Inhibition of EGFR L858R/T790M mutant (unknown origin) phosphorylation expressed in mouse NIH/3T3 cells incubated for 3 hrs by ELISA method; type: cell-based
Outline: (§6)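 Engineered NIH-3T3 cells expressing L858R-T790M, L858R or WT EGFR. 3 h compound treatment, then cellular phospho-EGFR target modulation read-out. IC50 averaged from at least duplicates.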

[41] = molecular target: T2, Epidermal growth factor receptor; assay: Inhibition of EGFR L858R mutant (unknown origin) phosphorylation expressed in mouse NIH/3T3 cells incubated for 3 hrs by ELISA method; type: cell-based; outline: as §6
[42] = molecular target: T3, Epidermal growth factor receptor; assay: Inhibition of wild type human EGFR phosphorylation expressed in mouse NIH/3T3 cells incubated for 3 hrs by ELISA method; type: cell-based; outline: as §6

T1 sequence (P00533 25-1210 T790M/L858R limits assumed): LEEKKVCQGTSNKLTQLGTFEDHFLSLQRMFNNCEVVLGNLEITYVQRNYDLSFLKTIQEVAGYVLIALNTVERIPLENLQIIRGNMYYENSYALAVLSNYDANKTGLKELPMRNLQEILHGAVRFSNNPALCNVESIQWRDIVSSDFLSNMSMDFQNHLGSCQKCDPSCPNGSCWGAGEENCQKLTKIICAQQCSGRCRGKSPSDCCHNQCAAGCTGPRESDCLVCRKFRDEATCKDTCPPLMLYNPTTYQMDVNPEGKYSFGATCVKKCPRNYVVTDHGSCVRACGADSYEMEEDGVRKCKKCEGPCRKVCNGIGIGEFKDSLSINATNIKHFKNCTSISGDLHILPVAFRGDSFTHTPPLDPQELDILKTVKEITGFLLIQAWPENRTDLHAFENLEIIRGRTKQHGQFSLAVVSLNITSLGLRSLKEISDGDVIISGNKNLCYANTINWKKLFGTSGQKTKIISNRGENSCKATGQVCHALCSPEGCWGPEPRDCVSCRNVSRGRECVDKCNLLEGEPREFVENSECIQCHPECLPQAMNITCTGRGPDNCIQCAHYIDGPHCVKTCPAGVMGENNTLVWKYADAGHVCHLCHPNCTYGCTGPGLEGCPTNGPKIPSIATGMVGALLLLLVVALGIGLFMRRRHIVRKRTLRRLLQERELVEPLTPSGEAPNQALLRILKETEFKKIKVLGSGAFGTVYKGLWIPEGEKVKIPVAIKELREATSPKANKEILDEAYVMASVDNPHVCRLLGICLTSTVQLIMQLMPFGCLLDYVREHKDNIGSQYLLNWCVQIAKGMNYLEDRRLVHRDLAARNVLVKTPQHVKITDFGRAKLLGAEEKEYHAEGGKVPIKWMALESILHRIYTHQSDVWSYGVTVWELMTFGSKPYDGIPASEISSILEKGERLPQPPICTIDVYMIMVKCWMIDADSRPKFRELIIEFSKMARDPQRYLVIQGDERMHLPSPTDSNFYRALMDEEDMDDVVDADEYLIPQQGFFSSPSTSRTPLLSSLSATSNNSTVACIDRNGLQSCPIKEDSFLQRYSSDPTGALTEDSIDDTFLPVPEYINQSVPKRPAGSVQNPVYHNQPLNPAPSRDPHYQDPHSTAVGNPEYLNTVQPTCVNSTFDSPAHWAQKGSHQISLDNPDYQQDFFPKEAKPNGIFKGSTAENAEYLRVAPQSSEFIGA
T3 sequence (P00533 whole entry): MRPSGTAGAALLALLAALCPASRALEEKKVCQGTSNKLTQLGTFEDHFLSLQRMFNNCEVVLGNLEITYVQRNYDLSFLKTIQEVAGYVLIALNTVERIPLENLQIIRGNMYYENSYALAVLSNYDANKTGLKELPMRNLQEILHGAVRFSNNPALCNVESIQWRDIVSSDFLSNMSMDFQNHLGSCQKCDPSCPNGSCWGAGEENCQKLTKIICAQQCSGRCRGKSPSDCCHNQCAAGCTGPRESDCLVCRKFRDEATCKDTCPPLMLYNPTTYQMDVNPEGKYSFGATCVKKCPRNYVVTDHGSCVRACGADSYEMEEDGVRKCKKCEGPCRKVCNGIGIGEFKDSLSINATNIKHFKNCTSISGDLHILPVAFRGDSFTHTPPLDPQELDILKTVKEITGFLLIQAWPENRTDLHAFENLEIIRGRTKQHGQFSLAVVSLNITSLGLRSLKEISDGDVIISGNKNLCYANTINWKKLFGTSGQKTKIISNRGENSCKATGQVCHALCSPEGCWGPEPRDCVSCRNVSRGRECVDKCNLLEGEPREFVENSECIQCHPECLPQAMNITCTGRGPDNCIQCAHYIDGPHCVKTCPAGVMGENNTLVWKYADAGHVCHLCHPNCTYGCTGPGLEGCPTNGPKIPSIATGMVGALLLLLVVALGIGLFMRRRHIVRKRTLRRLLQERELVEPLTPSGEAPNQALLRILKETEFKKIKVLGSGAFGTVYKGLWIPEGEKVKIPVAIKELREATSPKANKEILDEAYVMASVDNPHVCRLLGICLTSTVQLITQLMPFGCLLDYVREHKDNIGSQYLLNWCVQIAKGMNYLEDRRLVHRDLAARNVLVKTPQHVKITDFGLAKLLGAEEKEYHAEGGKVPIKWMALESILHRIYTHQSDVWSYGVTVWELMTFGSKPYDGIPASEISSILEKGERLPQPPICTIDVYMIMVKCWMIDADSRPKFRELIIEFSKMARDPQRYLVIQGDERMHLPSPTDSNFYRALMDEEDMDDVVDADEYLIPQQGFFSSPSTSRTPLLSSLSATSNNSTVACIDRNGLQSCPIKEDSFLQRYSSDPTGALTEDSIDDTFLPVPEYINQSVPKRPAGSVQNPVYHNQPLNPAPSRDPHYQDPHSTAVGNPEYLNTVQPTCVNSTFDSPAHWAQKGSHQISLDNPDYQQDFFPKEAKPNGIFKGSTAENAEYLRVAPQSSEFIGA
Cytochrome P450 2C9, sequence (P11712 whole entry): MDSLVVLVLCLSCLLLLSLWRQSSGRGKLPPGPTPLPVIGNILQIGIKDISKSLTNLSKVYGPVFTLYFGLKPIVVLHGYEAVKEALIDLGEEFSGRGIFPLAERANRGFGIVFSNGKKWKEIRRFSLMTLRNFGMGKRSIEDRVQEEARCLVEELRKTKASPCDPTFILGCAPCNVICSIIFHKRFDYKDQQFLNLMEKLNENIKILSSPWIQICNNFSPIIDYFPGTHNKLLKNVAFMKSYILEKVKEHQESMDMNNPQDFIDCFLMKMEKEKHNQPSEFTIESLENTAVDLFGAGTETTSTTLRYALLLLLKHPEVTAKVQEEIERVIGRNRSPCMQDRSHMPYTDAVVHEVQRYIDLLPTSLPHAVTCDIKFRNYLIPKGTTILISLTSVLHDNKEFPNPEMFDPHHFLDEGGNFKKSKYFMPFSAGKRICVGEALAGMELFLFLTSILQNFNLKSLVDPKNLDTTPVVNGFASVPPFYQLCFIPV
T2 sequence (P00533 25-1210 L858R limits assumed): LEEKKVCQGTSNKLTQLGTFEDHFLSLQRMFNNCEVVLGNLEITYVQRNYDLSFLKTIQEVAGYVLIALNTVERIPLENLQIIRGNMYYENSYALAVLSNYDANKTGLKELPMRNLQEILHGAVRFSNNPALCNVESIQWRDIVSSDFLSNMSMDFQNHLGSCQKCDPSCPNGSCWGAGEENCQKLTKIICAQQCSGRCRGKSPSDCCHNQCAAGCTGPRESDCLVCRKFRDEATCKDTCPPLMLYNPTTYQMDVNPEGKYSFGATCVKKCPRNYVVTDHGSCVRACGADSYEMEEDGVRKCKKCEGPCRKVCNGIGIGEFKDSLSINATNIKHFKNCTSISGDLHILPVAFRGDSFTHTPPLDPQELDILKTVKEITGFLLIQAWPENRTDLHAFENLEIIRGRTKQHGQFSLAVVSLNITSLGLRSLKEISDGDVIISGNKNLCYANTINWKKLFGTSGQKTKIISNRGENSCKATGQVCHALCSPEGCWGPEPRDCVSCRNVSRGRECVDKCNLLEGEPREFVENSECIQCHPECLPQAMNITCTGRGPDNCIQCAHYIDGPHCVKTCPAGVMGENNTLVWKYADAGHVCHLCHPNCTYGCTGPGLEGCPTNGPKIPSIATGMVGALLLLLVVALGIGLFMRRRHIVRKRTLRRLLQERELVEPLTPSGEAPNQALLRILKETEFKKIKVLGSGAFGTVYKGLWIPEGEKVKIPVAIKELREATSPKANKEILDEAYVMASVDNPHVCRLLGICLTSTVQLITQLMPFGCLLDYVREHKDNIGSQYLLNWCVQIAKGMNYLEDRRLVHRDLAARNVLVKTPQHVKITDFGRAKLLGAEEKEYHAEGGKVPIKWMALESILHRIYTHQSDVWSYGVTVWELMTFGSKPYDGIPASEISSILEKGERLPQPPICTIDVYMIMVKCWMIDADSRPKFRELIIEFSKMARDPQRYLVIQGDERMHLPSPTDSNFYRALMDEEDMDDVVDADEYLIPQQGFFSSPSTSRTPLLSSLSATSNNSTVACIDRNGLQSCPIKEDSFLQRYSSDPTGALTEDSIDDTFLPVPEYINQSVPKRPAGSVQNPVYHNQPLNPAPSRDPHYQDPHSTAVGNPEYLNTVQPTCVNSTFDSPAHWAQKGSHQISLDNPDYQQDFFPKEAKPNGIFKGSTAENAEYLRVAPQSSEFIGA
Cytochrome P450 3A4, sequence (P08684 whole entry): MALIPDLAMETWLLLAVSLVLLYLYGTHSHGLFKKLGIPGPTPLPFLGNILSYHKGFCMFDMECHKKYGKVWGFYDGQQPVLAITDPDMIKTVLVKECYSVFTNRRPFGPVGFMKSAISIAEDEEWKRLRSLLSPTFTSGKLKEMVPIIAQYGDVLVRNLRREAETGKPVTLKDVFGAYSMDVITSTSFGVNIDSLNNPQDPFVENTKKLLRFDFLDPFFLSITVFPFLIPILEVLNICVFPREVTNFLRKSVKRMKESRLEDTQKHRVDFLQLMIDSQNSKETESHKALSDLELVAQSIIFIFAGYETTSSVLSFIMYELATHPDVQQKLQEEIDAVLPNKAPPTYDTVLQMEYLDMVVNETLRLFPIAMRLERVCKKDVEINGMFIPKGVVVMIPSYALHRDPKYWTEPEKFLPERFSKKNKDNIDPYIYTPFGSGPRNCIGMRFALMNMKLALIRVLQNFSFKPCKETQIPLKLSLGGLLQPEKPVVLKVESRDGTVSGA
Cytochrome P450 2D6, sequence (P10635 whole entry): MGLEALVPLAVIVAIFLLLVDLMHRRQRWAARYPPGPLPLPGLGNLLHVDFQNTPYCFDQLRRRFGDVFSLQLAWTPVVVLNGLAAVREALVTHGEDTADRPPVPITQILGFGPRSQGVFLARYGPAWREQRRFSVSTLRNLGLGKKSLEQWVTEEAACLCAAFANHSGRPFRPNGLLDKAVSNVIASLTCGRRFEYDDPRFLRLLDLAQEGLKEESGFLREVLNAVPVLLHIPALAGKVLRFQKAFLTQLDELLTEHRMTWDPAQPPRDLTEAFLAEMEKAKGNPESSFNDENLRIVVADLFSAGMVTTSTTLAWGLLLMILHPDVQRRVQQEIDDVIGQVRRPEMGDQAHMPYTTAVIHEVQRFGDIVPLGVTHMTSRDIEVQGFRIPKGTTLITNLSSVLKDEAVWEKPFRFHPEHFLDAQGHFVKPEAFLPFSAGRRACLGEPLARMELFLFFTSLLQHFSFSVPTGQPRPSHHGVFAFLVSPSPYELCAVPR

Cc1cc(C(=O)Nc2nc3cccc(Cl)c3n2[C@@H]2CCCCN(C(=O)/C=C/CN(C)C)C2)ccn1 [NAZARTINIB]
Vd [1]: 2.8 L/kg
IC50 [2]: 1.52 nM
solubility [3]: > 175 µM
IC50 (Cytochrome P450 3A4): > 25000 nM
IC50 (Cytochrome P450 2D6): 7000 nM
IC50 (Cytochrome P450 2C9): > 25000 nM
microsomal CLint [4]: 34 µL/min/mg
microsomal CLint [5]: 66 µL/min/mg
clearance [6]: 31.6 mL/min/kg
AUC [7]: 12.8 µM·h
bioavailability [8]: 60%
T/C [9]: -72%
Time [10]: <= 14 hr
Time [11]: <= 14 hr
T/C [12]: -32%
Activity (Mus musculus [13]): 5.3%
Activity (Mus musculus [14]): 3.8%
MRT [15]: 1.5 h
AUC [16]: 5.34 µM·h
Cmax [17]: 2940 nM
Tmax [18]: 0.83 h
clearance [19]: 15.7 mL/min/kg
Vd [20]: 2.4 L/kg
MRT [21]: 2.6 h
AUC [22]: 6.53 µM·h
AUC [23]: 12 µM·h
Cmax [24]: 987 nM
Tmax [25]: 3 h
bioavailability [26]: 55%
CL [27]: 30%
CL [28]: 35%
Activity (Homo sapiens [29]): 60%
Activity (Homo sapiens [30]): 93%

Cc1cc(C(=O)Nc2nc3cccc(C)c3n2[C@@H]2CCCCN(C(=O)/C=C/CN(C)C)C2)ccn1
IC50 [31]: 2.11 nM
IC50 [32]: 3.05 nM
IC50 [2]: 1.01 nM
IC50 [33]: 68 nM
solubility [3]: > 175 µM
IC50 (Cytochrome P450 3A4): > 25000 nM
IC50 (Cytochrome P450 2D6): > 25000 nM
IC50 (Cytochrome P450 2C9): > 25000 nM
microsomal CLint [4]: 26 µL/min/mg
microsomal CLint [5]: 62 µL/min/mg
clearance [6]: 68.5 mL/min/kg
AUC [7]: 3.53 µM·h
bioavailability [8]: 34%
Drug metabolism [34]: < 5%
T/C [9]: -65%
Time [35]: <= 14 hr
T/C [36]: -6%
Activity (Mus musculus [14]): -5%
Activity (Mus musculus [37]): -1.1%

C=CC(=O)N[C@@H]1CCC[C@@H](n2c(NC(=O)c3cccc(C(F)(F)F)c3)nc3cc(C)ccc32)C1 (racemic)
IC50 [38]: > 50000 nM
IC50 [39]: 60 nM
IC50 [40]: 409 nM
IC50 [41]: > 3720 nM
IC50 [42]: > 10000 nM
